The text below walks through data of ChEMBL document CHEMBL4393719, “Tetrahydro-3-benzazepines with fluorinated side chains as NMDA and σ1 receptor antagonists: Synthesis, receptor affinity, selectivity and antiallodynic activity” (Eur J Med Chem, 2019).

Data set [1] has as its target Sigma non-opioid intracellular receptor 1 (Cavia porcellus, UniProt Q60492). It counts as cell membranes.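 Note: radioligand displacement of [3H]-(+)-pentazocine from guinea pig brain cortex membranes, 120 min incubation, bound radioactivity read by scintillation counting.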
For data set [2], the target named is T1, Sigma intracellular receptor 2 (Rattus norvegicus, UniProt Q5U3Y7).
T1 sequence (Q5U3Y7 whole entry): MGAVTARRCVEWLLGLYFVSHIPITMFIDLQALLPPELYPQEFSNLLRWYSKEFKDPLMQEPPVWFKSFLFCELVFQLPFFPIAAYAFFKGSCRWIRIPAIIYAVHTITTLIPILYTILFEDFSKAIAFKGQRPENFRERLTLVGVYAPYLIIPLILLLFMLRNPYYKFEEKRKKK
As to the kind of experiment: Displacement of [3H]-di-o-tolylguanidine from sigma2 receptor in rat liver membranes incubated for 120 mins by scintillation counting method. It counts as cell membranes.

The target in the next data set is Mu-type opioid receptor (Homo sapiens, UniProt P35372). The experiment in a line: Displacement of [3H]DAMGO from human MOR expressed in CHO-K1 cells membranes after 60 mins by micro beta scintillation counting method. Type of data set: cell membranes. The essentials:
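Human MOR in CHO-K1 membranes (20 µg) with 1 nM [3H]DAMGO in 50 mM Tris-HCl, 5 mM MgCl2, pH 7.4, 27 °C for 60 min. Test compound at five concentrations; 10 µM naloxone defines nonspecific binding. Filtered, washed thrice with ice-cold 10 mM Tris-HCl, counted by liquid scintillation.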

For data set [3], the target named is Delta-type opioid receptor (Homo sapiens, UniProt P41143). As to the kind of experiment: Inhibition of DOR (unknown origin).
Chain of Delta-type opioid receptor (P41143 whole entry): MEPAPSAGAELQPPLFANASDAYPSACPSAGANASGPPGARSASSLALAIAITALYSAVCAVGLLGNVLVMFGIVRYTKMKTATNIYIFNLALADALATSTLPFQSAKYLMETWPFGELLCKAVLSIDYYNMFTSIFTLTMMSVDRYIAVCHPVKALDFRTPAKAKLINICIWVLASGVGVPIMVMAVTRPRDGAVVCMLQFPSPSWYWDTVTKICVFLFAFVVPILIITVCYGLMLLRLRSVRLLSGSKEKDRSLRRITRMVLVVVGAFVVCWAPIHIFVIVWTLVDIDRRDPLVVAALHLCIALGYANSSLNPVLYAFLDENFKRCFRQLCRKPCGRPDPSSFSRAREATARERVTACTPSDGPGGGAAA
For data set [4], the target named is Sodium-dependent noradrenaline transporter (Homo sapiens) (UniProt P23975). The experiment in a line: Displacement of [3H]nisoxetine from recombinant human norepinephrine transporter at 1 uM after 60 mins by scintillation counting method relative to control. An outline of the steps:
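Human NET-enriched membranes (1 μg), 5 nM [3H]nisoxetine in 50 mM Tris-HCl, 120 mM NaCl, 5 mM KCl, pH 7.4, 1% DMSO final; 60 min at 4 °C; 10 μM desipramine for nonspecific binding. Single 1 μM compound; filtration, displacement of radioligand.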

Data set [5] is described as follows: Drug metabolism in human liver microsomes at 1 uM incubated for 1 hr in presence of NADPH by UPLC-MS analysis. It counts as ADME, Microsome. To be noted: read-out: Drug metabolism. The essentials: (§1)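 Liver microsomes, compound 1 µM, 37 °C for 1 h in 50 mM Na/K phosphate pH 7.4, 3 mM MgCl2, NADPH-regenerating system, CYP 0.3 nmol/mL. Aliquots at 0, 10, 20, 40, 60 min quenched with cold acetonitrile, supernatants by UPLC-MS/MS; % parent remaining at end reported. Terfenadine as positive control.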

Data set [6] is described as follows: Drug metabolism in rat liver microsomes at 1 uM incubated for 1 hr in presence of NADPH by UPLC-MS analysis. The note with it: read-out: Drug metabolism. It counts as ADME, Microsome. An outline of the steps: as §1
In data set [7] the test system is Mus musculus. As to the kind of experiment: Antiallodynic activity in CD-1 mouse model of capsaicin-induced mechanical allodynia assessed as increase in paw withdrawal threshold at 16 mg/kg, sc administered 30 mins before capsaicin addition and measured after 15 mins in presence of sigma1 receptor agonist PRE-084 by von-Frey test. It counts as functional, organism-based. An outline of the steps:
(§2)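 Female CD-1 mice pretreated sc with σ1 agonist PRE-084 (32 mg/kg) 5 min before sc test compound; 30 min later capsaicin 1 µg intraplantar. After 15 min, 0.5 g electronic von Frey stimulus on secondary hyperalgesia area; withdrawal latency averaged over three trials, 50 s cutoff. Effect as % antiallodynia versus HPMC-treated; 6-8 animals, one-way ANOVA plus Bonferroni.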

Data set [8] has as its system Mus musculus. As to the kind of experiment: Antiallodynic activity in CD-1 mouse model of capsaicin-induced mechanical allodynia assessed as increase in paw withdrawal threshold at 32 mg/kg, sc administered 30 mins before capsaicin addition and measured after 15 mins in presence of sigma1 receptor agonist PRE-084 by von-Frey test. It counts as functional, organism-based. An outline of the steps: as §2

A short description of data set [9]: Selectivity ratio of Ki for GluN2B/GluN1a (unknown origin) expressed in mouse L(tk-) cell membranes to Ki for sigma1 receptor in guinea pig brain cortex membranes. It counts as cell-based.

pKi: −log10 of the molar value. Active and inactive are the calls of the source.

Chain of Sigma non-opioid intracellular receptor 1 (Q60492 whole entry): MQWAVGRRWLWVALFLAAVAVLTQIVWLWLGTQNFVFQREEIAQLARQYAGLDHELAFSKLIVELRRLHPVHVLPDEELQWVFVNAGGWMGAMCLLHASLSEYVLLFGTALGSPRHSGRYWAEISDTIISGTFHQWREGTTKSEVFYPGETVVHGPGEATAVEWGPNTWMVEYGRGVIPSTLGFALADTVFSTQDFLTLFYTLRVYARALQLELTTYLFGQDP
Chain of Sodium-dependent noradrenaline transporter (Homo sapiens) (P23975 whole entry): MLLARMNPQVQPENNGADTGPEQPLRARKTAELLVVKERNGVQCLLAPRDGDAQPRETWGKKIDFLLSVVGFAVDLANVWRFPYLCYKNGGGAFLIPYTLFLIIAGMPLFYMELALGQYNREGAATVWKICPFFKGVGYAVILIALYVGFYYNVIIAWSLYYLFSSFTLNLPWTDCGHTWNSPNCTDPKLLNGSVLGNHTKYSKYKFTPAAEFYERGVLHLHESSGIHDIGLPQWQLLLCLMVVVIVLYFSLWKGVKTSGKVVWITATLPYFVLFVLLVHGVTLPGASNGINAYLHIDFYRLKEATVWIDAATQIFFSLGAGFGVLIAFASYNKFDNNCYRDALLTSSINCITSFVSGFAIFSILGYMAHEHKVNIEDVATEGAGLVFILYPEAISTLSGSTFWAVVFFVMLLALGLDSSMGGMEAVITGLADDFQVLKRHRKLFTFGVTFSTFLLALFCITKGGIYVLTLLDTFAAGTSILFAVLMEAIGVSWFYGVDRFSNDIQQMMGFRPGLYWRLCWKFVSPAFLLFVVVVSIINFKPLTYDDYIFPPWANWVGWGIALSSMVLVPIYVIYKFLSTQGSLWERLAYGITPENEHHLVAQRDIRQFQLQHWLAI
Chain of Mu-type opioid receptor (P35372 whole entry): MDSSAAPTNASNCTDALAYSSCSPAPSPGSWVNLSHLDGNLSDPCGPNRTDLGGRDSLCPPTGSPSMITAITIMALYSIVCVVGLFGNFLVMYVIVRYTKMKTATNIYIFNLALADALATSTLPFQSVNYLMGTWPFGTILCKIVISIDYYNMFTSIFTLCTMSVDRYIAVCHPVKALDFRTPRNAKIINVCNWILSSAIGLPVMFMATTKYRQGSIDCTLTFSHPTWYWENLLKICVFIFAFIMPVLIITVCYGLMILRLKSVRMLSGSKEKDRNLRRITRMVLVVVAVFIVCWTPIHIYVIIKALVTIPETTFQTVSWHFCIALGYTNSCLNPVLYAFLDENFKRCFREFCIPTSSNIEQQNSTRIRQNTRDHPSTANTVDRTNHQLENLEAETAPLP

Take `COc1ccc2c(c1)CCN(CCC(F)Cc1ccccc1)CC2` (stereo not given): the negative logarithm of the Ki (pKi) in [1] is 8.18; in [2], 6.94; on Mu-type opioid receptor, < 6.00; in [3] it was < 6.00. For the same molecule, in data set [4], the inhibition was < 50%. The metabolised at 1 h, 1 µM in data set [5] and in data set [6] was 100% each time. For the same molecule, in the data set with Mus musculus [7], the result was inactive. In the data set with Mus musculus [8], the result was Active. Further, the Ratio Ki in data set [9] was < 18.
